Measured values published in ChEMBL document CHEMBL1145462, “In vivo pharmacodynamic activity of the glycopeptide dalbavancin” (Antimicrob Agents Chemother, 2007).
Values after ≈ are worked out from the molar mass of the structure shown.

Columns and labels:
[1] = system: Staphylococcus aureus; experiment: AUC/MIC ratio of methicillin-resistant Staphylococcus aureus infected neutropenic mouse thigh infection model at 43 mg/kg, ip administered every 72 hrs by static effect experiment; format: functional; conditions: route intraperitoneal
[2] = system: Streptococcus pneumoniae; experiment: AUC/MIC ratio of Streptococcus pneumoniae 1325 infected neutropenic mouse thigh infection model at 0.83 mg/kg, ip administered every 72 hrs by static effect experiment; format: functional; conditions: route intraperitoneal
[3] = system: Staphylococcus aureus; experiment: Antibacterial activity against Staphylococcus aureus Smith by microdilution method; format: functional
Method in brief: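 MICs in duplicate on at least two occasions by standard CLSI broth microdilution; S. aureus grown and quantified in Mueller-Hinton broth/agar.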

[4] = Half life in bacterial pathogen-infected neutropenic Swiss ICR mouse thigh infection model at 10 mg/kg, ip; format: ADME, organism-based; set-up: dose 10 mg/kg, route intraperitoneal; conditions: in vivo
Method in brief: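 Thigh-infected neutropenic mice received single intraperitoneal doses (2.5, 5, 10, 20, 40, 80 mg/kg; 0.2 ml/dose). Blood was drawn by retroorbital aspiration from groups of three mice at 0.5, 1, 2, 4, 6, 24, 48, 72 and 96 h. Plasma levels were measured by microbiologic assay with Bacillus subtilis (detection limit 0.10 mg/liter). Noncompartmental analysis was used: half-life by linear least-squares regression, AUC by trapezoidal rule.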

[5] = system: Streptococcus pneumoniae; experiment: AUC/MIC ratio of Streptococcus pneumoniae 1396 infected neutropenic mouse thigh infection model at 0.69 mg/kg, ip administered every 72 hrs by 2-log killing experiment; conditions: route intraperitoneal
[6] = system: Streptococcus pneumoniae; experiment: Bactericidal activity against penicillin-susceptible Streptococcus pneumoniae ATCC 10813 infected neutropenic Swiss ICR mouse thigh infection model assessed as drug level causing 2-log reduction of bacterial count at 1.34 mg/kg, ip dosed every 24 hrs; format: functional; conditions: route intraperitoneal
Method in brief: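 Neutropenic mice (cyclophosphamide ip 150 mg/kg day −4, 100 mg/kg day −1, then every 48 h) received 0.1 ml log-phase inoculum per thigh under halothane. Intraperitoneal dalbavancin started 2 h later and was given for 6 days at q12h, q24h, q36h or q72h, two mice per regimen. Thigh CFU were counted at 144 h. Endpoint doses relative to start-of-therapy counts came from Hill-model nonlinear regression and are expressed per 24 h.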

[7] = system: Staphylococcus aureus; experiment: AUC/MBC ratio of methicillin-resistant Staphylococcus aureus infected neutropenic mouse thigh infection model at 85 mg/kg, ip administered every 72 hrs by 2-log killing experiment; format: functional; conditions: route intraperitoneal
[8] = system: Serum; experiment: Protein binding in Staphylococcus aureus infected neutropenic mouse serum; format: ADME, organism-based; conditions: in vivo
Method in brief: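 MICs for S. aureus ATCC 25923 and an MRSA strain were compared in broth, heat-treated (100°C, 30 min) 95% mouse serum and 95% serum ultrafiltrate, using arithmetic dilutions of 0.02 mg/liter per tube. Bound fraction = (MIC in serum − MIC in ultrafiltrate)/MIC in serum.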

[9] = system: Staphylococcus aureus; experiment: AUC/MIC ratio of methicillin-resistant Staphylococcus aureus infected neutropenic mouse thigh infection model at 62 mg/kg, ip administered every 72 hrs by 1-log killing experiment; format: functional; conditions: route intraperitoneal
[10] = system: Staphylococcus aureus; experiment: AUC/MBC ratio of Staphylococcus aureus Smith infected neutropenic mouse thigh infection model at 33.5 mg/kg, ip administered every 24 hrs by static effect experiment; format: functional; conditions: route intraperitoneal
[11] = system: Streptococcus pneumoniae; experiment: AUC/MIC ratio of Streptococcus pneumoniae 1325 infected neutropenic mouse thigh infection model at 0.99 mg/kg, ip administered every 72 hrs by 1-log killing experiment; format: functional; conditions: route intraperitoneal
[12] = system: Staphylococcus aureus; experiment: AUC/MIC ratio of Staphylococcus aureus 31005 infected neutropenic mouse thigh infection model at 49.3 mg/kg, ip administered every 24 hrs by static effect experiment; format: functional; conditions: route intraperitoneal
[13] = system: Staphylococcus aureus; experiment: AUC/MBC ratio of Staphylococcus aureus Smith infected neutropenic mouse thigh infection model at 95 mg/kg, ip administered every 72 hrs by 1-log killing experiment; format: functional; conditions: route intraperitoneal
[14] = system: Staphylococcus aureus; experiment: AUC/MBC ratio of Staphylococcus aureus 33591 infected neutropenic mouse thigh infection model at 93 mg/kg, ip administered every 72 hrs by 1-log killing experiment; format: functional; conditions: route intraperitoneal
[15] = system: Streptococcus pneumoniae; experiment: AUC/MIC ratio of Streptococcus pneumoniae 1293 infected neutropenic mouse thigh infection model at 1.68 mg/kg, ip administered every 72 hrs by 2-log killing experiment; format: functional; conditions: route intraperitoneal
[16] = system: Staphylococcus aureus; experiment: AUC/MIC ratio of Staphylococcus aureus 31005 infected neutropenic mouse thigh infection model at 127 mg/kg, ip administered every 72 hrs by 2-log killing experiment; format: functional; conditions: route intraperitoneal
[17] = system: Staphylococcus aureus; experiment: AUC/MIC ratio of Staphylococcus aureus Smith infected neutropenic mouse thigh infection model at 33.5 mg/kg, ip administered every 24 hrs by static effect experiment; format: functional; conditions: route intraperitoneal
[18] = system: Staphylococcus aureus; experiment: Antibacterial activity against Staphylococcus aureus 31005 by microdilution method; format: functional
Method in brief: (§1)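 MIC and MBC were determined by CLSI broth microdilution, in duplicate on at least two occasions. Staphylococci were grown in Mueller-Hinton broth and agar; pneumococci were plated on sheep blood agar.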

[19] = system: Streptococcus pneumoniae; experiment: AUC/MIC ratio of Streptococcus pneumoniae ATCC 10813 infected neutropenic mouse thigh infection model at 1.34 mg/kg, ip administered every 24 hrs by static effect experiment; format: functional; conditions: route intraperitoneal
[20] = system: Staphylococcus aureus; experiment: AUC/MBC ratio of Staphylococcus aureus Smith infected neutropenic mouse thigh infection model at 148 mg/kg, ip administered every 72 hrs by 2-log killing experiment; format: functional; conditions: route intraperitoneal
[21] = system: Streptococcus pneumoniae; experiment: AUC/MIC ratio of Streptococcus pneumoniae 1396 infected neutropenic mouse thigh infection model at 0.52 mg/kg, ip administered every 72 hrs by static effect experiment; format: functional; conditions: route intraperitoneal
[22] = AUC in bacterial pathogen-infected neutropenic Swiss ICR mouse thigh infection model at 2.5 mg/kg, ip; format: ADME, organism-based; set-up: dose 2.5 mg/kg, route intraperitoneal; conditions: in vivo
Method in brief: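 Single-dose serum PK in thigh-infected neutropenic mice; intraperitoneal dalbavancin (0.2 ml/dose) at 2.5–80 mg/kg. Blood from groups of three mice at 0.5–96 h by retroorbital aspiration; plasma level by Bacillus subtilis microbiologic assay (detection limit 0.10 mg/liter). Noncompartmental analysis; AUC by trapezoidal rule from mean concentrations, extrapolated to infinity.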

[23] = system: Streptococcus pneumoniae; experiment: AUC/MIC ratio of Streptococcus pneumoniae 1325 infected neutropenic mouse thigh infection model at 1.16 mg/kg, ip administered every 72 hrs by 2-log killing experiment; format: functional; conditions: route intraperitoneal
[24] = system: Streptococcus pneumoniae; experiment: Antibacterial activity against Streptococcus pneumoniae ATCC 10813 by microdilution method; format: functional; method in brief: as §1
[25] = system: Staphylococcus aureus; experiment: AUC/MBC ratio of Staphylococcus aureus ATCC 25923 infected neutropenic mouse thigh infection model at 51.2 mg/kg, ip administered every 24 hrs by 1-log killing experiment; format: functional; conditions: route intraperitoneal
[26] = system: Streptococcus pneumoniae; experiment: Antibacterial activity against Streptococcus pneumoniae 1199 by microdilution method; format: functional; method in brief: as §1
[27] = system: Staphylococcus aureus; experiment: AUC/MIC ratio of Staphylococcus aureus ATCC 25923 infected neutropenic mouse thigh infection model at 60 mg/kg, ip administered every 24 hrs by 2-log killing experiment; format: functional; conditions: route intraperitoneal
[28] = system: Staphylococcus aureus; experiment: Antibacterial activity against Staphylococcus aureus 307109 by microdilution method; format: functional; method in brief: as §1
[29] = system: Staphylococcus aureus; experiment: AUC/MBC ratio of Staphylococcus aureus ATCC 25923 infected neutropenic mouse thigh infection model at 60 mg/kg, ip administered every 24 hrs by 2-log killing experiment; format: functional; conditions: route intraperitoneal
[30] = system: Streptococcus pneumoniae; experiment: AUC/MIC ratio of Streptococcus pneumoniae ATCC 10813 infected neutropenic mouse thigh infection model at 0.82 mg/kg, ip administered every 72 hrs by 2-log killing experiment; format: functional; conditions: route intraperitoneal

Q: Which RatioAUC/MIC [1] does the source give for `CN[C@H]1C(=O)N[C@@H]2Cc3ccc(cc3)Oc3cc4cc(c3O[C@@H]3O[C@H](C(=O)O)[C@@H](O)[C@H](O)[C@H]3NC(=O)CCCCCCCCC(C)C)Oc3ccc(cc3Cl)[C@@H](O)[C@@H]3NC(=O)[C@H](NC(=O)[C@@H]4NC(=O)[C@@H](NC2=O)c2cc(cc(O)c2Cl)Oc2cc1ccc2O)c1ccc(O)c(c1)-c1c(O[C@H]2O[C@H](CO)[C@@H](O)[C@H](O)[C@@H]2O)cc(O)cc1[C@@H](C(=O)NCCCN(C)C)NC3=O` [DALBAVANCIN] here?
A: 147

Q: And the RatioAUC/MIC [2]?
A: 6

Q: And the MBC [3]?
A: 0.25 µg/mL (≈ 0.138 µM)

Q: And the MIC [3]?
A: 0.06 µg/mL (≈ 0.033 µM)

Q: What about the half-life [4] of the same compound?
A: 12.5 h

Q: And the RatioAUC/MIC [5]?
A: 4.8

Q: And the Activity [6]?
A: 1.75

Q: What about the Ratio [7] of the same compound?
A: 70

Q: And the Activity [8]?
A: 98.4%

Q: What about the RatioAUC/MIC [9] of the same compound?
A: 202

Q: And the Ratio [10]?
A: 75

Q: And the RatioAUC/MIC [11]?
A: 8.8

Q: And the RatioAUC/MIC [12]?
A: 483

Q: And the Ratio [13]?
A: 78

Q: What about the Ratio [14] of the same compound?
A: 76.6

Q: What about the RatioAUC/MIC [15] of the same compound?
A: 23.8

Q: What about the RatioAUC/MIC [16] of the same compound?
A: 364

Q: And the RatioAUC/MIC [17]?
A: 156

Q: And the MBC [18]?
A: 0.12 µg/mL (≈ 0.0661 µM)

Q: What about the MIC [18] of the same compound?
A: 0.06 µg/mL (≈ 0.033 µM)

Q: And the RatioAUC/MIC [19]?
A: 7.5

Q: What about the Ratio [20] of the same compound?
A: 122

Q: And the RatioAUC/MIC [21]?
A: 4

Q: And the AUC [22]?
A: 98000 ng·h/mL

Q: What about the RatioAUC/MIC [23] of the same compound?
A: 17.6

Q: What about the MBC [24] of the same compound?
A: 0.03 µg/mL (≈ 0.0165 µM)

Q: What about the MIC [24] of the same compound?
A: 0.03 µg/mL (≈ 0.0165 µM)

Q: What about the Ratio [25] of the same compound?
A: 60

Q: What about the MBC [26] of the same compound?
A: 0.004 µg/mL (≈ 0.0022 µM)

Q: And the MIC [26]?
A: 0.004 µg/mL (≈ 0.0022 µM)

Q: What about the RatioAUC/MIC [27] of the same compound?
A: 289

Q: And the MBC [28]?
A: 0.12 µg/mL (≈ 0.0661 µM)

Q: What about the MIC [28] of the same compound?
A: 0.06 µg/mL (≈ 0.033 µM)

Q: What about the Ratio [29] of the same compound?
A: 69.3

Q: And the RatioAUC/MIC [30]?
A: 1.6
